According to ChEMBL document CHEMBL1150163, “Steroidal glycosides from the leaves of Cestrum nocturnum” (2002):
In brackets after ≈: the same amount, converted by molar mass.

tested on: HSC-2; test: Cytotoxicity against human HSC2 cells after 24 hrs by MTT assay; type: functional; conditions: HSC-2, 24 h, read-out: LD50 (the source's name)
Procedure, shortened: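 HSC-2 oral squamous carcinoma cells grown as monolayers in DMEM with 10% heat-inactivated FBS, 37 °C, 5% CO2. Seeded at 6 × 10^3 cells/well, incubated 24 h, washed, then exposed to compounds for 24 h. MTT (0.2 mg/mL) for 4 h, DMSO lysis, absorbance at 540 nm. LD50 (50% reduction in viable cells) read from dose-response curve.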

Compound	CC50 [µg/mL]
CC(=O)[C@H]1[C@@H](OC(=O)CC[C@@H](C)CO[C@@H]2O[C@H](CO)[C@@H](O)[C@H](O)[C@H]2O)C[C@H]2[C@@H]3CC=C4C[C@@H](O[C@@H]5O[C@H](CO)[C@H](O[C@@H]6O[C@H](CO)[C@@H](O)[C@H](O[C@@H]7OC[C@@H](O)[C@H](O)[C@H]7O)[C@H]6O[C@@H]6O[C@H](CO)[C@@H](O)[C@H](O[C@@H]7O[C@H](CO)[C@@H](O)[C@H](O)[C@H]7O)[C@H]6O)[C@H](O)[C@H]5O)[C@H](O)C[C@]4(C)[C@H]3CC[C@@]21C	> 300
COc1cccc2c1C(=O)c1c(O)c3c(c(O)c1C2=O)C[C@@](O)(C(=O)CO)C[C@@H]3O[C@H]1C[C@H](N)[C@H](O)[C@H](C)O1 [DOXORUBICIN]	2.5 (≈ 4.6 µM)
C/C(C(=O)CC[C@@H](C)CO[C@@H]1O[C@H](CO)[C@@H](O)[C@H](O)[C@H]1O)=C1/C(=O)C[C@H]2[C@@H]3CC=C4C[C@@H](O[C@@H]5O[C@H](CO)[C@H](O[C@@H]6O[C@H](CO)[C@@H](O)[C@H](O[C@@H]7OC[C@@H](O)[C@H](O)[C@H]7O)[C@H]6O[C@@H]6O[C@H](CO)[C@@H](O)[C@H](O)[C@H]6O)[C@H](O)[C@H]5O)[C@H](O)C[C@]4(C)[C@H]3CC[C@]12C	> 300
C[C@@H]1CC[C@@]2(OC1)O[C@H]1C[C@H]3[C@@H]4CC=C5C[C@@H](O[C@@H]6O[C@H](CO)[C@H](O[C@@H]7O[C@H](CO)[C@@H](O)[C@H](O[C@@H]8OC[C@@H](O)[C@H](O)[C@H]8O)[C@H]7O[C@@H]7O[C@H](CO)[C@@H](O)[C@H](O[C@@H]8O[C@H](CO)[C@@H](O)[C@H](O)[C@H]8O)[C@H]7O)[C@H](O)[C@H]6O)[C@H](O)C[C@]5(C)[C@H]4CC[C@]3(C)[C@@]1(O)[C@@H]2C	4.4 (≈ 3.59 µM)
C[C@@H]1CC[C@@]2(OC1)O[C@H]1C[C@H]3[C@@H]4CC=C5C[C@@H](O[C@@H]6O[C@H](CO)[C@H](O[C@@H]7O[C@H](CO)[C@@H](O)[C@H](O[C@@H]8OC[C@@H](O)[C@H](O)[C@H]8O)[C@H]7O[C@@H]7O[C@H](CO)[C@@H](O)[C@H](O[C@@H]8O[C@H](CO)[C@@H](O)[C@H](O)[C@H]8O)[C@H]7O)[C@H](O)[C@H]6O)[C@H](O)C[C@]5(C)[C@H]4CC[C@]3(C)[C@H]1[C@@H]2C	2.7 (≈ 2.23 µM)
CO[C@]1(CC[C@@H](C)CO[C@@H]2O[C@H](CO)[C@@H](O)[C@H](O)[C@H]2O)O[C@H]2C[C@H]3[C@@H]4CC=C5C[C@@H](O[C@@H]6O[C@H](CO)[C@H](O[C@@H]7O[C@H](CO)[C@@H](O)[C@H](O[C@@H]8OC[C@@H](O)[C@H](O)[C@H]8O)[C@H]7O[C@@H]7O[C@H](CO)[C@@H](O)[C@H](O[C@@H]8O[C@H](CO)[C@@H](O)[C@H](O)[C@H]8O)[C@H]7O)[C@H](O)[C@H]6O)[C@H](O)C[C@]5(C)[C@H]4CC[C@]3(C)[C@H]2[C@@H]1C	6.1 (≈ 4.34 µM)
C[C@@H]1C(=O)O[C@H]2C[C@H]3[C@@H]4CC=C5C[C@@H](O[C@@H]6O[C@H](CO)[C@H](O[C@@H]7O[C@H](CO)[C@@H](O)[C@H](O[C@@H]8OC[C@@H](O)[C@H](O)[C@H]8O)[C@H]7O[C@@H]7O[C@H](CO)[C@@H](O)[C@H](O[C@@H]8O[C@H](CO)[C@@H](O)[C@H](O)[C@H]8O)[C@H]7O)[C@H](O)[C@H]6O)[C@H](O)C[C@]5(C)[C@H]4CC[C@]3(C)[C@H]21	> 300
C/C(C(=O)CC[C@@H](C)CO[C@@H]1O[C@H](CO)[C@@H](O)[C@H](O)[C@H]1O)=C1/C(=O)C[C@H]2[C@@H]3CC=C4C[C@@H](O[C@@H]5O[C@H](CO)[C@H](O[C@@H]6O[C@H](CO)[C@@H](O)[C@H](O[C@@H]7OC[C@@H](O)[C@H](O)[C@H]7O)[C@H]6O[C@@H]6O[C@H](CO)[C@@H](O)[C@H](O[C@@H]7O[C@H](CO)[C@@H](O)[C@H](O)[C@H]7O)[C@H]6O)[C@H](O)[C@H]5O)[C@H](O)C[C@]4(C)[C@H]3CC[C@]12C	281 (≈ 203 µM)
CC(=O)C1=CC[C@H]2[C@@H]3CC=C4C[C@@H](O[C@@H]5O[C@H](CO)[C@H](O[C@@H]6O[C@H](CO)[C@@H](O)[C@H](O[C@@H]7OC[C@@H](O)[C@H](O)[C@H]7O)[C@H]6O[C@@H]6O[C@H](CO)[C@@H](O)[C@H](O[C@@H]7O[C@H](CO)[C@@H](O)[C@H](O)[C@H]7O)[C@H]6O)[C@H](O)[C@H]5O)[C@H](O)C[C@]4(C)[C@H]3CC[C@]12C	192 (≈ 173 µM)
C[C@H]1CO[C@]2(C[C@@H]1O[C@@H]1O[C@H](CO)[C@@H](O)[C@H](O)[C@H]1O)O[C@H]1C[C@H]3[C@@H]4CC=C5C[C@@H](O[C@@H]6O[C@H](CO)[C@H](O[C@@H]7O[C@H](CO)[C@@H](O)[C@H](O[C@@H]8OC[C@@H](O)[C@H](O)[C@H]8O)[C@H]7O[C@@H]7O[C@H](CO)[C@@H](O)[C@H](O[C@@H]8O[C@H](CO)[C@@H](O)[C@H](O)[C@H]8O)[C@H]7O)[C@H](O)[C@H]6O)[C@H](O)C[C@]5(C)[C@H]4CC[C@]3(C)[C@H]1[C@@H]2C	> 300
CC1=C(CC[C@@H](C)CO[C@@H]2O[C@H](CO)[C@@H](O)[C@H](O)[C@H]2O)O[C@H]2C[C@H]3[C@@H]4CC=C5C[C@@H](O[C@@H]6O[C@H](CO)[C@H](O[C@@H]7O[C@H](CO)[C@@H](O)[C@H](O[C@@H]8OC[C@@H](O)[C@H](O)[C@H]8O)[C@H]7O[C@@H]7O[C@H](CO)[C@@H](O)[C@H](O[C@@H]8O[C@H](CO)[C@@H](O)[C@H](O)[C@H]8O)[C@H]7O)[C@H](O)[C@H]6O)[C@H](O)C[C@]5(C)[C@H]4CC[C@]3(C)[C@@H]12	> 300
